Published values collected from several papers.
Action: inhibitor
MAPK14: Mitogen-activated protein kinase 14 (MAPK14, Homo sapiens, UniProt Q16539)

Structure (SMILES) | target | assay | test system | conditions | inhibition
CN(c1ncccc1CNc1nc(Nc2ccc3c(c2)CC(=O)N3)ncc1C(F)(F)F)S(C)(=O)=O | MAPK14 | enzyme activity |  | 1 µM | 0%
CS(=O)(=O)Nc1cccc(-c2csc(NC(=O)CSc3nc4nccnc4c(=O)n3CCc3ccccc3)n2)c1 | MAPK14 | enzyme activity |  | 10 µM | -1%
CNC(=O)c1cc(Oc2ccc(NC(=O)Nc3ccc(Cl)c(C(F)(F)F)c3)cc2)ccn1 | MAPK14 | enzyme activity |  | 0.3 µM | -9%
CCCS(=O)(=O)Nc1ccc(F)c(C(=O)c2c[nH]c3ncc(-c4ccc(Cl)cc4)cc23)c1F | MAPK14 | enzyme activity |  | 1 µM | < 10%
COc1cc2ncnc(Nc3ccc(Oc4ccccc4)c(C)c3C)c2cc1OC | MAPK14 | enzyme activity |  | 1 µM | -3%
CNc1cc(Oc2cc(C(=O)Nc3cc(N4CCN(C)CC4)cc(C(F)(F)F)c3)ccc2C)ncn1 | MAPK14 | target engagement in cells, chemoproteomics | Huh-7 | 1 µM | -29%
COc1cccc2c(NCc3ccccc3)nc(-n3c(N)nc4ccccc43)nc12 | MAPK14 | target engagement in cells, chemoproteomics |  | 20 mM | 16.5%
Cc1ccc(Nc2nccc(N(C)c3ccc4c(C)n(C)nc4c3)n2)cc1S(N)(=O)=O | Mitogen-activated protein kinase 14 (MAPK14, Homo sapiens, UniProt Q16539, T106M) | enzyme activity |  | 10 µM | 13%
CN1CC(Oc2cnc(C#N)cc2-c2ccn3nc(NC(=O)C4CC4)cc3c2)C1 | MAPK14 | enzyme activity |  | 1 µM | -19%
COc1cc2ncnc(Nc3ccc(Oc4ccccc4)cc3C)c2cc1OC | MAPK14 | enzyme activity |  | 1 µM | 3%
O=C(CSc1nc2nccnc2c(=O)n1CCc1ccccc1)Nc1nccs1 | MAPK14 | enzyme activity |  | 10 µM | 3%
CCCCNc1ncc2c(-c3ccc(F)cc3)nn(C[C@H]3CC[C@H](N)CC3)c2n1 | MAPK14 | target engagement in cells, chemoproteomics |  | 20 mM | 60.6%
CC/C(=N\NC(=O)NCc1cccc(O)c1)c1ccc(O)c(C)c1O | MAPK14 | enzyme activity |  | 0.1 µM | -2.8%
CN(C)C1CCN(CC#Cc2nn(C3CCCC3)c3nc(NCc4ccccc4)ncc23)C1 (stereo not drawn) | MAPK14 | enzyme activity, FRET |  | 1 µM | 3%
CCN(CC)CCNC(=O)c1c(C)[nH]c(/C=C2\C(=O)Nc3ccc(F)cc32)c1C | MAPK14 | enzyme activity |  | 10 µM | -1%
